# Measured values: PubChem BioAssay
# Activity calls are given as the source filed them.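 How the source made its calls, unless noted: active means NADPH fluorescence slope more negative than the mean of all samples by about 3 SD, 99.7% confidence; inactive means the rest.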
# How the values were obtained:
# [1] = inhibitors of TNFa-induced NFkB p65 translocation, primary screen, imaging, HUVEC, MLSMR starter and 10KST1 sets (AID 438;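 active means inhibition above 20% together with a positive visual image hit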;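 further: compound added about 3h40 before a 20 min TNFalpha stimulation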;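 on inhibition: signal is the nuclear over cytoplasmic p65 intensity ratio per well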); conditions: HUVEC TNFa-induced p65 nuclear translocation; cell count: measured here: nuclei count (cytotoxicity indicator), at 2.08 µM; inhibition: at 2 µM, stronger effect = higher value, 0% TNFa-plus-vehicle, 100% no-TNFa wells
# [2] = inhibitors of mutant huntingtin aggregation, primary screen, imaging, exon1htt(103Q)mCFP cells, high-content imaging (AID 483;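 active means visual image review flags a hit and inhibition of aggregation exceeds 20%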;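 further: compound exposure lasted 3 days before fixation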;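 on nuclei count: percent of the per-plate median nuclei count of sample wells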); conditions: exon1htt(103Q)mCFP cell line, aggregate imaging, at 2 µM; inhibition of aggregation: stronger effect = higher value; nuclei count: measured here: cell count, toxicity
# [3] = inhibitors of E-selectin induction by TNFa, primary screen, imaging, HUVEC, immunofluorescence, MLSMR starter and 10KST1 sets (AID 487;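 active means visually confirmed hit in the image check and inhibition above 20%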;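 on inhibition: signal is fraction of cell area covered by stained E-selectin grains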;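 on nuclei count: 100% = median nuclei count of all wells on the same plate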); conditions: HUVEC TNFalpha-induced E-selectin immunofluorescence imaging, at 2 µM; inhibition: stronger effect = higher value; nuclei count: measured here: cell number, toxicity
# [4] = target: Voltage-gated potassium channel subunit beta-2 (Rattus norvegicus) (UniProt P62483); test: KvBeta enzyme negative modulators, primary screen, biochemical, NADPH fluorescence (AID 622;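 active means fluorescence slope higher than the sample average by over 3 SD, cut at about -0.22 in these data, passing the limit was not always enough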;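 further: slope of raw intensity against log time taken from 70 to 1610 s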); conditions: recombinant KvBeta, 4-cyanobenzaldehyde reduction, at 10 µM, stronger effect = higher value
# Chain of Voltage-gated potassium channel subunit beta-2 (Rattus norvegicus) (P62483 whole entry, looked up): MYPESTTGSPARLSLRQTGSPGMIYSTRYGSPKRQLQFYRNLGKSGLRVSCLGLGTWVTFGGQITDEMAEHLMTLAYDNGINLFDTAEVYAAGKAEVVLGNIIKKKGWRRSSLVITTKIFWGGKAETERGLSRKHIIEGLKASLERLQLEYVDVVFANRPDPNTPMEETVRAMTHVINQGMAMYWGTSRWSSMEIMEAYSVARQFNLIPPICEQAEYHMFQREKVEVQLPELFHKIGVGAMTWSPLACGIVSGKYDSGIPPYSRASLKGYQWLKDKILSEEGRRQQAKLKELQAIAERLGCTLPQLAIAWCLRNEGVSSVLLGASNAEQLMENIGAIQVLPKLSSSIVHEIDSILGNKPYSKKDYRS
# [5] = target: Voltage-gated potassium channel subunit beta-2 (Rattus norvegicus) (UniProt P62483); test: KvBeta positive modulators, primary screen, biochemical, NADPH fluorescence (AID 623); conditions: Recombinant KvBeta, NADPH fluorescence decrease slope, 10 min; at 10 µM; stronger effect = lower value;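 further: fluorescence intensity change per second fitted from 20 to 320 s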
# [6] = target: Alpha-2C adrenergic receptor (Homo sapiens) (UniProt P18825); test: modulators of alpha2C/GIRK thallium flux, primary screen, cell-based, HEK293 alpha2C/GIRK1/2 (AID 624;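 active means fluorescence slope after compound addition differing from the mean of all screened samples at 99.7% confidence, in either direction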;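 further: slope of fluorescence ratio to pre-addition baseline per second over 15 to 24 s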); conditions: thallium flux BTC fluorescence, at 10 µM, actives lie on both sides
# Chain of Alpha-2C adrenergic receptor (Homo sapiens) (P18825 whole entry, looked up): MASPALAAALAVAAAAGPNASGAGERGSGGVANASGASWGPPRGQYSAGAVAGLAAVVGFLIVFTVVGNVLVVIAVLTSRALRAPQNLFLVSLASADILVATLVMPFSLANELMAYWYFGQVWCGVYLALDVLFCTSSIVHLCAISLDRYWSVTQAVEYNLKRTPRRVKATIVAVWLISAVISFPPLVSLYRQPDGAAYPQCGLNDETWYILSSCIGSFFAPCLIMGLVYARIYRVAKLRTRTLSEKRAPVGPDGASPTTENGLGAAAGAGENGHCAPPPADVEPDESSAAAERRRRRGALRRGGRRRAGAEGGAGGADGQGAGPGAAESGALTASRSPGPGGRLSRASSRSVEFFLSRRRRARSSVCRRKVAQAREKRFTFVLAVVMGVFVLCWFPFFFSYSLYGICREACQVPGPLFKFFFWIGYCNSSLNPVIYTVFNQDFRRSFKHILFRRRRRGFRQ
# [7] = inhibitors of larval lipid processing in zebrafish, primary screen, whole organism, PED6 fluorescence, gall bladder and intestine (AID 686;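 active means a full or partial loss of lipid-probe fluorescence in the fish gall bladder, intestine or both, judged by eye; inactive means no fluorescence loss, or compound toxic to the fish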;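 further: larvae 5 to 7 days old with five fish per well; signal comes from phospholipase A2 cleavage of quenched PED6 carried via bile; overnight exposure to compound and PED6 before scoring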); conditions: Zebrafish larvae PED6 lipid processing, fluorescence scoring; screened at 20 µM (by protocol)
# How it was run: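 Also added: quenched phospholipase substrate PED6, 100 nM final, ingested by larvae; System: zebrafish larvae, 5-7 d; Quantity: 5 larvae per well; Compound: 20 µM single dose; Schedule: overnight compound and PED6 incubation; Read-out: visual per-well fluorescence inhibition score; Measured by: By-eye fluorescence microscopy; Medium: E3.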
# [8] = inhibitors of Sendai virus-induced IRF3 signaling, primary screen, TLR/RLR signaling modifier project, cell-based, Sendai virus stimulus, luciferase, 10K MLSCN set (AID 602276;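 active means inhibition at or above 50% at 10 µM; inactive means inhibition below 50%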;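 further: firefly luciferase from ISG56 promoter only with Renilla not read in this screen; 0% = Sendai virus plus DMSO and 100% = medium plus DMSO without virus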); conditions: HEK293 RL24 IRF3 luciferase reporter, at 10 µM, stronger effect = higher value
# [9] = inhibitors of poly I:C-induced TLR3 signaling, primary screen, cell-based, poly I:C stimulus, luciferase, 10K MLSCN set (AID 602277;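 active means inhibition of the reporter signal at or above 50%; inactive means inhibition below 50%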); conditions: HEK293-TLR3 RL24 IRF3 luciferase reporter, at 10 µM, stronger effect = higher value
SMILES,cell count [1],inhibition [1],inhibition of aggregation [2],nuclei count [2],inhibition [3],nuclei count [3],fluorescence slope [4],NADPH fluorescence slope [5],slope [6],outcome [7],inhibition [8],inhibition [9]
CN(c1ccccc1C(=O)NCC1CCCO1)S(C)(=O)=O (stereo not given),314,3.8% (inactive),4.6% (inactive),94.8%,-12.5% (inactive),93.8%,-0.444 (inactive),-3.7e-05 (inactive),0.00536 (inactive),inactive,15.7% (inactive),14.6% (inactive)
O=C(c1cccnc1)N1CCN(C(=O)c2ccccc2F)CC1,343,1% (inactive),-7.4% (inactive),97.7%,-6% (inactive),114%,-0.353 (inactive),-3.8e-05 (inactive),0.00512 (inactive),inactive,-1.4% (inactive),99.3% (active)
O=C(CSc1nc2cc(S(=O)(=O)N3CCOCC3)ccc2o1)NC1CCCc2ccccc21 (stereo not given),571,-16.3% (inactive),-7.6% (inactive),89.9%,36.5% (inactive),86.1%,-0.363 (inactive),-8.5e-05 (inactive),0.00378 (inactive),inactive,11.5% (inactive),99.3% (active)
O=C(CN(c1ccc(F)cc1)S(=O)(=O)c1ccc2c(c1)OCCO2)Nc1cccnc1,757,1.6% (inactive),7% (inactive),93.5%,-19.1% (inactive),111%,-0.453 (inactive),-4.5e-05 (inactive),0.00513 (inactive),inactive,7.14% (inactive),18.5% (inactive)
Cn1c(-c2ccccc2)cnc1SCc1nc2ccccc2c(=O)[nH]1,428,0.8% (inactive),-3.4% (inactive),119%,-80.8% (inactive),109%,-0.379 (inactive),-6.5e-05 (inactive),0.00544 (inactive),inactive,11.1% (inactive),-54% (inactive)
COc1ccccc1NC(=O)NCc1ccc2c(c1)OCO2,361,-9.8% (inactive),25.8% (inactive),97%,37.9% (inactive),78.8%,-0.341 (inactive),-2.6e-05 (inactive),0.0055 (inactive),inactive,10.7% (inactive),17.5% (inactive)
Cc1sc2nc3n(c(=O)c2c1C)NC(=O)CC3,744,-7.3% (inactive),-15% (inactive),66.7%,32.1% (inactive),85%,-0.421 (inactive),-2.9e-05 (inactive),0.0069 (inactive),inactive,16.2% (inactive),12.8% (inactive)
CCOc1ccc(NS(=O)(=O)c2cc(Cl)ccc2OC)cc1,279,-4.2% (inactive),19.4% (inactive),95.4%,-147% (inactive),129%,-0.282 (inactive),1.3e-05 (inactive),0.00586 (inactive),inactive,14.5% (inactive),21% (inactive)
Cc1ccc(S(=O)(=O)C(C#N)c2nc3ccccc3nc2OC(C)C)cc1 (stereo not given),493,0% (inactive),-10.6% (inactive),103%,-79.1% (inactive),114%,-0.38 (inactive),-8.6e-05 (inactive),0.00476 (inactive),inactive,9.93% (inactive),10.6% (inactive)
CCC(=O)Nc1ccc(NC(=O)c2ccccn2)cn1,778,-11% (inactive),-6.5% (inactive),102%,-9.1% (inactive),104%,-0.402 (inactive),-5.9e-05 (inactive),0.00517 (inactive),inactive,-3% (inactive),99.2% (active)
O=C(Nc1ccc(NC(=O)C2CC2)cn1)c1ccccc1Cl,745,2.6% (inactive),-13% (inactive),104%,-79% (inactive),113%,-0.316 (inactive),-8e-07 (inactive),0.00552 (inactive),inactive,-65.9% (inactive),-212% (inactive)
Cn1c(=O)[nH]c(=O)c2c1nc(N1CCOCC1)n2CC(O)COc1ccc2ccccc2c1 (stereo not given),438,-4.5% (inactive),10.8% (inactive),107%,-54.4% (inactive),120%,-0.44 (inactive),-3.2e-05 (inactive),0.00556 (inactive),inactive,15.8% (inactive),19.3% (inactive)
Cc1ccc2[nH]c3c(c2c1)CN(C(=O)CN1CCN(c2cccc(C)c2C)CC1)CC3,392,6.2% (inactive),22.7% (inactive),75.3%,-86.9% (inactive),111%,-0.306 (inactive),-2.6e-05 (inactive),0.00467 (inactive),inactive,22.6% (inactive),24.6% (inactive)
O=C(Nc1nnc(SCC(=O)N2CCCCC2)s1)C1CCCCC1,437,-3.4% (inactive),1.9% (inactive),99.2%,-34.7% (inactive),118%,-0.346 (inactive),-3.5e-05 (inactive),0.00464 (inactive),inactive,9.52% (inactive),13.5% (inactive)
Cc1onc(-c2ccccc2)c1C(=O)NCCN1CCOCC1,387,5% (inactive),-14% (inactive),129%,9.3% (inactive),93.5%,-0.38 (inactive),-2.2e-05 (inactive),0.0053 (inactive),inactive,0.171% (inactive),0.994% (inactive)
COC(=O)c1sccc1NC(=O)c1ccco1,474,-11.9% (inactive),8.2% (inactive),90.7%,19.6% (inactive),89.7%,-0.44 (inactive),-3.5e-05 (inactive),0.00438 (inactive),active; weak signal in gallbladder only,2.56% (inactive),-4.04% (inactive)
Cc1ccc(C)c(-n2nnnc2SCC(=O)NCCC2=CCCCC2)c1,409,-6.6% (inactive),28.8% (inactive),99.5%,-16.3% (inactive),106%,-0.468 (inactive),-5.4e-05 (inactive),0.00361 (inactive),inactive,17.6% (inactive),14.8% (inactive)
c1cncc(C2Nc3ccccc3-c3nc4ccccc4n32)c1 (stereo not given),428,21.8% (active),2.7% (inactive),93.3%,-151% (inactive),116%,-0.37 (inactive),-5.6e-05 (inactive),0.00507 (inactive),inactive,-7% (inactive),-38.6% (inactive)
Cc1cnc(NC(=O)CSc2nnc(-c3ccccc3)n2Cc2ccccc2)s1,682,-5.5% (inactive),14.8% (inactive),102%,-19.9% (inactive),105%,-0.493 (inactive),5.3e-05 (inactive),0.00426 (inactive),inactive,-3.73% (inactive),-7.1% (inactive)
CC(=O)c1ccc(N2CCN(C(=O)c3cc(C)on3)CC2)cc1,319,0% (inactive),18.7% (inactive),102%,40.6% (inactive),80.7%,-0.465 (inactive),-4.5e-05 (inactive),0.00513 (inactive),inactive,2.68% (inactive),-0.354% (inactive)
CC1(C)C2CCC1(C)C(OC(=O)CSc1nc(N)cc(=O)[nH]1)C2 (stereo not given),473,6.5% (inactive),4% (inactive),103%,-343% (inactive),136%,-0.367 (inactive),-4.6e-05 (inactive),0.00448 (inactive),inactive,3.84% (inactive),8.04% (inactive)
CC(OC(=O)CNC(=O)C12CC3CC(CC(C3)C1)C2)C(=O)Nc1ccc(N2CCOCC2)cc1 (stereo not given),663,4.1% (inactive),3.3% (inactive),110%,-47.1% (inactive),111%,-0.448 (inactive),-5.7e-05 (inactive),0.00563 (inactive),inactive,-2.61% (inactive),-14.5% (inactive)
CCOC(=O)C1CCN(CC(=O)c2c(C)[nH]c3ccccc23)CC1,669,3.9% (inactive),-5.8% (inactive),99.6%,11.6% (inactive),102%,-0.421 (inactive),-1.5e-05 (inactive),0.00551 (inactive),inactive,-3.58% (inactive),15.2% (inactive)
Cc1ccc(NC(=O)CSc2nnc(-c3ccc(S(=O)(=O)N4CCOCC4)cc3)n2C)cc1,740,-0.2% (inactive),0.9% (inactive),87%,9.3% (inactive),111%,-0.384 (inactive),-7.3e-05 (inactive),0.00534 (inactive),inactive,4.24% (inactive),4.26% (inactive)
COCCN(CCOC)C(=O)CCn1c(=O)oc2ccccc21,589,3.3% (inactive),2.1% (inactive),107%,37.7% (inactive),100%,-0.462 (inactive),-5.7e-05 (inactive),0.00623 (inactive),inactive,17.5% (inactive),8.78% (inactive)
